TAAR1 antagonist = human TAAR1 antagonists, primary screen, Fluo-8 calcium fluorescence, CHO RD-HGA16 cells; antagonist; inhibition, % at 3 µM; hit rate 1.5% among 360,000;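 active means inhibition above a per-plate cutoff, the mean inhibition of test compounds on that plate plus 3 SD, cut at about 49% in these data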;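 further: 0% = DMSO plus EC80 beta-PEA response and 100% = DMSO alone without agonist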
Target sequence (Q96RJ0 whole entry, looked up): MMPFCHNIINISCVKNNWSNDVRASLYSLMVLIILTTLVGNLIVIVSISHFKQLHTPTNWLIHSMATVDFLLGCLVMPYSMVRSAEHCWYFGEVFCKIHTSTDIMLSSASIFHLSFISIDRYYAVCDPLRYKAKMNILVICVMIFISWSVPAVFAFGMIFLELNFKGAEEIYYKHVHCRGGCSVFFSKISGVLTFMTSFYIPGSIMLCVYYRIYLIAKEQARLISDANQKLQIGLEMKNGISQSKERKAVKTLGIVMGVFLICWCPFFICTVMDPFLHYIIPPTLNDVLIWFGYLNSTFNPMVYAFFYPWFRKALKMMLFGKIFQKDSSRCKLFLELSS
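System: CHO RD-HGA16 cells bearing hTAAR1. Reagent: EC80 β-phenethylamine stimulus. Schedule: seeding 17-24 h prior, 75-min 37 °C, 30-min RT dye loading. Signal: Fluo-8 intracellular calcium dye fluorescence, real-time kinetic reads. Read-out: % inhibition from peak post-agonist over basal fluorescence ratio. Benchmarks: vehicle wells and EC80 agonist wells. Replicates: n of 1.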
rCAG RNA binder = binders of r(CAG) RNA repeats, primary screen, biochemical, fluorescence | r(CAG) RNA repeat, TO-PRO-1 dye displacement fluorescence | inhibition, % at 3 µM | hit rate 1.3% among 370,000 | AID 651821, 2012;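 active means inhibition above the plate cutoff, the mean of all test compounds on that plate plus 3 SD, cut at about 35% in these data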;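 further: 0% = DMSO alone and 100% = 100 µM mitoxantrone as full dye displacement; higher means more dye released from RNA so lower well fluorescence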
TAAR1 ag = human TAAR1 agonists, primary screen, Fluo-8 calcium fluorescence, CHO RD-HGA16 cells. Trace amine-associated receptor 1 (Homo sapiens), Q96RJ0. vehicle wells 0%, saturating PEA agonist 100%. activation, % at 3 µM. hit rate 0.99% among 360,000;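 active means activation above the mean activation of all test compounds in the run plus 3 SD, cut at about 38% in these data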
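Assay system: CHO-derived RD-HGA16 cells with stable Gα16 and human TAAR1; timing: 17-24 h seeding, 75 min 37 °C dye, 30 min RT; read-out: % activation from peak over basal fluorescence ratio, DMSO-to-PEA scaled; measured by: kinetic Fluo-8 calcium fluorescence; benchmarks: low control DMSO, high control PEA (EC100); doses: 3 µM single concentration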
NS3 helicase inh = inhibitors of HCV NS3 helicase, primary screen, biochemical, Cy5 molecular beacon fluorescence. Hepatitis C virus NS3 helicase. NS3 helicase DNA unwinding. inhibition, % at 10.9 µM. hit rate 0.56% among 290,000. AID 1800, 2009;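 active means inhibition above the mean of all tested compounds plus 3 SD, set per campaign, cut at about 35% in these data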;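 further: 0% = DMSO wells and 100% = thioflavine S control wells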
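Compound dosing – single dose, 10.9 µM nominal final, DMSO 0.8% final · System – NS3 helicase fragment of HCV · Buffer or medium – MOPS pH 6.5, MgCl2, DTT, Tween20, BSA · Signal – Cy5 beacon fluorescence read at start and 1 h · Also added – annealed dual-labelled DNA beacon duplex, ATP-started · Schedule – 1 h at 25 °C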
core dimer inh = inhibitors of HCV core protein dimerization, primary screen, biochemical, TR-FRET, high-throughput; AID 1899, 2009; inhibition, % at 5 µM; TR-FRET GST/Flag-core106 dimerization, 1536-well; hit rate 0.33% among 300,000;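 active means inhibition above the mean of all tested compounds plus 3 SD, set per screening campaign, cut at about 45% in these data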
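System – GST-tagged and Flag-tagged HCV core protein residues 1-106 · Repeats – one well for each compound · Technique – TR-FRET 671 and 617 nm emission · Doses – one concentration, 5 µM, in 0.5% DMSO · Times – 4 h, 22.5 °C incubation · Also added – Eu donor and XL665 acceptor anti-tag antibodies · Measure – percent inhibition of core106 dimerization signal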
nonsel antag count = nonselective antagonists in TAAR1 counter-screen cells, counter-screen for hTAAR1 antagonist project, cell-based, fluorescence, calcium. shares compounds with TAAR1 antagonist. counterscreen cell line, antagonist mode. inhibition, % at 3 µM. hit rate 77% among 2,400. AID 651780, 2012; in the data active means inhibition above about 22%;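 further: CHO-Ga16 host cells stimulated with ATP at an EC80 level; 0% = agonist EC80 plus vehicle and 100% = vehicle without agonist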
TAAR1 ant conf = human TAAR1 antagonists, retest of hits, confirmation, cell-based, fluorescence | shares compounds with TAAR1 antagonist | TAAR1-expressing cells, fluorescence antagonist read-out | inhibition, % at 3 µM | hit rate 40% among 2,400 | AID 651785, 2012; in the data active means inhibition above about 49%;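 further: CHO-Ga16 host cells challenged with agonist PEA near its EC80; 0% = agonist at EC80 plus vehicle and 100% = vehicle with no agonist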
Ga16 nonsel ag = calcium activation in Ga16-expressing cells, counter-screen for TAAR1 antagonist project, cell-based, fluorescence; shares compounds with TAAR1 antagonist; agonist counterscreen; activation, % at 3 µM; hit rate 18% among 2,400; AID 651953, 2012; in the data active means activation above about 12%;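 further: 0% = vehicle wells and 100% = saturating stimulus response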
TAAR1 ag counter = TAAR1 activation by candidate antagonists – cell-based, fluorescence, counter-screen for TAAR1 antagonist project | hTAAR1 cell line, agonist mode | activation, % at 3 µM | shares compounds with TAAR1 antagonist | hit rate 2% among 2,400; in the data active means activation above about 37%;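 further: CHO cells stably expressing TAAR1 with calcium dye readout; 0% = DMSO vehicle and 100% = full agonist response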
* marks the source's active call; other numbers are inactive results; · = not tested or not shown. A selection: hits, their analogues and other compounds. The true share with any hit is near 3.7%.

SMILES	TAAR1 antagonist	rCAG RNA binder	TAAR1 ag	NS3 helicase inh	core dimer inh	nonsel antag count	TAAR1 ant conf	Ga16 nonsel ag	TAAR1 ag counter
Nc1ccc2cc3ccc(N)cc3nc2c1	·	-78	·	·	·	·	·	·	·
CCC(CO)Nc1cccc2c1S(=O)(=O)N(Cc1cn(Cc3cccc(F)c3)nn1)Cc1ccccc1O2 (configuration not stated)	·	2	·	·	·	·	·	·	·
COc1ccc(CN2C/C(=C/c3ccccc3)N3C(=O)C[C@@H](c4ccc5ccccc5c4)N=C23)c(OC)c1	·	11	·	·	·	·	·	·	·
COc1ccccc1C=NNC(=O)c1ccccc1OCCOc1ccccc1	62*	0	5	·	·	21*	51*	4	0
COC(=O)[C@H](CC(C)C)N(Cc1cn(Cc2ccccc2)nn1)S(=O)(=O)c1ccc(F)cc1Br	·	3	·	·	·	·	·	·	·
Cc1nc(-c2cccc(NC(=O)c3ccc(-n4nccc4C)cc3)c2)cs1	69*	6	30	·	·	33*	46	10	7
O=C(Nc1ccc(Oc2ccccc2)cc1)C1CCN(c2nnc(-n3cccc3)s2)CC1	·	13	·	·	·	·	·	·	·
COCCNC(=S)N(C)[C@H]1C[C@H]2c3[nH]c4c(-c5ccc6c(c5)OCO6)cccc4c3CCN2C(=O)[C@H]1[C@H](C)O	62*	10	15	·	·	29*	45	4	8
CCOC(=O)c1cc(-c2ccccc2)nn1CC1CC(c2ccc(Cl)cc2)=NO1 (configuration not stated)	80*	-1	13	·	-4	24*	47	6	3
CCC(CC)c1nn2c(N)c(/C=C3\C(C)=Nc4ccccc43)c(=O)nc2s1	17	25	13	-3	1	·	·	·	·
CCOc1cc(CCNC(=O)c2cc(-c3ccccc3)c(N3CCOCC3)s2)ccc1OC	·	11	·	·	·	·	·	·	·
O=C(Nc1cc(Cl)ccc1Cl)c1ccc(OC(=O)c2ccco2)cc1	85*	1	11	18	-2	25*	37	3	4
CCO[C@@H]1OC(C(=O)NCc2ccccc2)=C[C@H](c2coc3ccccc3c2=O)[C@H]1CCCO	50*	-9	10	3	-3	11	24	3	6
C=CCN1C(=O)[C@H](CC(=O)N2CCCCC2)[C@@]2(C(=O)OCC)CCCC=C12	·	-1	·	·	·	·	·	·	·
C[C@@H]1COc2cc(Br)ccc2S(=O)(=O)N1Cc1cn(Cc2ccc(C(F)(F)F)cc2)nn1	·	0	·	·	·	·	·	·	·
Cc1ccc2nc(-c3cccc(-c4cccc(Cl)c4)c3)c(NCc3ccccc3)n2c1	73*	9	10	·	2	32*	33	2	3
COc1ccc(N2CCN(C(=O)c3cc(-c4cc(OC)ccc4OC)nc4ccccc34)CC2)cc1	60*	1	10	1	10	27*	49*	11	15
COc1cc(/C=C2\CCC/C(=C\c3ccc(O)c(OC)c3)C2=O)ccc1O	53*	22	14	-9	17	35*	48	7	14
CCOC(=O)C1=C(COC(=O)Cc2ccc(Br)cc2)NC(=O)NC1C (configuration not stated)	69*	-4	9	-7	3	25*	39	7	4
COc1ccc(-c2nnc(SCC(=O)Nc3cccc4ccccc34)n2Cc2ccco2)cc1	·	9	·	·	·	·	·	·	·
COc1cccc(N2CCN(C(=O)CCCCCNc3nc(=S)[nH]c4ccccc34)CC2)c1	59*	1	11	2	13	19	37	8	11
Cc1cccc(C(=O)NNC(=O)c2ccc(Br)cc2)c1	3	-1	1	0	1	·	·	·	·
CC(C)COc1cccc(-c2cc(C(=O)N/N=C/c3ccncc3)c3ccccc3n2)c1	61*	4	3	-11	·	8	27	6	18
O=C(Nc1ccc(F)c(Cl)c1)NC1CC1	105*	1	2	-4	-4	-5	2	10	15
Cc1csc(N/N=C/c2ccc(O)c([N+](=O)[O-])c2)n1	4	28	5	2	-34	·	·	·	·
SMILES	TAAR1 antagonist	rCAG RNA binder	TAAR1 ag	NS3 helicase inh	core dimer inh	nonsel antag count	TAAR1 ant conf	Ga16 nonsel ag	TAAR1 ag counter
Cc1cccc(NC(=O)c2ccc(N3CCCCC3)c([N+](=O)[O-])c2)n1	42	1	11	-13	0	·	·	·	·
CCCCNc1c(-c2ccc(OC)c(Sc3ccc(OC)cc3)c2)nc2cnccn12	75*	4	11	·	·	23*	57*	4	8
O=C(Nc1ccc(COc2ccccc2)cc1)c1cccc([N+](=O)[O-])c1	60*	-1	28	4	-3	28*	68*	11	27
O=C(CSc1nnc(-c2ccncc2)n1-c1ccc(Br)cc1)c1ccccc1	·	3	·	·	·	·	·	·	·
COc1ccc(-c2cc(-c3nnc(SCC(=O)Nc4ccc(-c5nc6ccc(C)cc6s5)cc4)n3N)[nH]n2)cc1	·	6	·	·	·	·	·	·	·
Cc1cccc(C(=O)Oc2ccc(/C=N/NC(=O)c3ccc(O)cc3)cc2)c1	73*	7	13	-1	·	37*	54*	10	17
CN(C(=O)[C@H]1O[C@@H](n2cnc3c(=O)[nH]c(N)nc32)[C@H](O)[C@@H]1O)C1CCCCC1	-8	2	3	·	·	·	·	·	·
Cc1cccc(C)c1NC(=O)CN(Cc1ccccc1)Cc1ccccc1	62*	0	16	·	·	23*	26	4	9
C=CC[C@@H](Cc1ccc(F)cc1)C(=O)OC[C@H]1CCCN1C(=O)[C@@H](CC=C)CC(=O)N[C@H](CO)Cc1ccccc1	81*	-5	22	·	·	41*	43	13*	7

Compound activity deposited in PubChem BioAssay by The Scripps Research Institute Molecular Screening Center.
